This note sets out measurements from ChEMBL document CHEMBL4406830, “Galloyl esters of trans-stilbenes are inhibitors of FASN with anticancer activity on non-small cell lung cancer cells” (Eur J Med Chem, 2019).

Active and inactive are the calls of the source. The rule behind the calls is not given here.

Assay [1] concerns NCI-H1703. Description: Antiproliferative activity against human NCI-H1703 cells expressing FASN assessed as growth inhibition at 25 uM after 72 hrs by MTS assay relative to control. The following applies: NCI-H1703, 72 h. Format: functional. In outline:
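H1703 cells were treated with a single 25 µM concentration for 72 h. Viability was measured by MTS at 490 nm, with 0.1% DMSO and media-only correction, relative to untreated control. Mean ± SD of n = 3 independent determinations, unpaired t test against control.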
(Tetrazolium assays rely on reduction of a dye to a coloured formazan, in cell work by metabolically active cells.)

Assay [2] relates to NCI-H1299. Description: Antiproliferative activity against human NCI-H1299 cells expressing FASN assessed as reduction in cell viability after 72 hrs by MTS assay. It counts as functional, cell-based. The note with it: NCI-H1299, 72 h. In outline:
(§1)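 ATCC-sourced cells. H1299, H1650, H1703 and PC-9 were grown in RPMI 1640 with 10% FBS. A549 was grown in high-glucose DMEM with 10% FBS and 1 mM pyruvate. SAEC was grown in BEGM. Cells were seeded at 3 × 10^3 per well (H1650 3.5 × 10^3) and left to attach overnight. Serial dilutions from DMSO stocks were added, 0.1% DMSO final, for 72 h at 37 °C, 5% CO2. Medium was replaced, MTS added, and A490 read after 2 h. IC50 was taken from % viability versus log concentration, 3 experiments.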

A short description of assay [3]: Selectivity index, ratio of IC50 for human SAE cells lacking FASN expression to IC50 for human NCI-H1299 cells expressing FASN expression. The procedure, abridged: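 Index is the SAEC IC50 divided by the IC50 in the FASN-expressing NSCLC line. IC50s came from MTS viability after 72 h exposure at 37 °C, 5% CO2, DMSO 0.1% v/v. Absorbance was read at 490 nm after 2 h. The fit was % viability against log concentration, with 4 technical repeats and 3 independent experiments. NSCLC lines were grown in RPMI/10% FBS; SAEC in BEGM.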

Assay [4] concerns NCI-H1650. Description: Antiproliferative activity against human NCI-H1650 cells expressing FASN assessed as reduction in cell viability after 72 hrs by MTS assay. The following applies: NCI-H1650, 72 h. Format: functional, cell-based. The procedure, abridged:
as §1

Assay [5] has as its system PC-9. Description: Antiproliferative activity against human PC9 cells harboring FASN expression and EGFR delE746-A750 mutant assessed as cell viability at 2 uM after 72 hrs in presence of exogenous lipid concentrate by MTS assay. It counts as functional, cell-based. In outline:
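Cells were treated as in the MTS viability assay. After 6 h, chemically defined lipid concentrate was added to 2% v/v final. Incubation continued for a further 72 h, then viability was read by MTS at 490 nm. Cells were treated at 2 µM (PC-9) or 1 µM (H1703). Mean ± SD, n = 3, compared with compound alone.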

Assay [6] addresses Fatty acid synthase (Homo sapiens) (UniProt P49327). Description: Inhibition of FASN in human NCI-H1703 cells expressing FASN assessed as disruption of AKT/FASN positive feedback loop by measuring decrease in FASN expression after 48 hrs by Western immunoblot assay. It counts as cell-based. The procedure, abridged: (§2)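 PC-9 or H1703 cells were seeded at 8 × 10^5 per 100 mm dish and treated for 48 h at 1 or 5 µM (or 5, 50 and 100 µM). RIPA lysates were BCA-quantified and run on 8% SDS-PAGE, then transferred to PVDF. Blots were probed for FASN, AKT, phospho-AKT S473 and GAPDH and detected by ECL. Bands were quantified by densitometry and normalised to vehicle control.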
(In general: Immunoblotting shows a protein as a band on a membrane.)

For assay [7] the target is unchanged. Description: Inhibition of FASN in human PC9 cells harboring FASN expression and EGFR delE746-A750 mutant assessed as disruption of AKT/FASN positive feedback loop by measuring decrease in FASN expression after 48 hrs by Western immunoblot assay. It counts as cell-based. The procedure, abridged: as §2
Assay [8] shares this target. Description: Inhibition of FASN in human PC9 cells harboring FASN expression and EGFR delE746-A750 mutant assessed as disruption of AKT/FASN positive feedback loop by measuring decrease in FASN expression at 1 uM after 48 hrs by Western immunoblot based densitometric assay relative to control. Format: cell-based. In outline:
as §2

Assay [9] has the same target. Description: Inhibition of FASN in human NCI-H1703 cells expressing FASN assessed as disruption of AKT/FASN positive feedback loop by measuring decrease in FASN expression at 1 uM after 48 hrs by Western immunoblot based densitometric assay relative to control. Format: cell-based. In outline:
as §2

Assay [10] has the same target. In words: Inhibition of FASN in human NCI-H1703 cells expressing FASN assessed as disruption of AKT/FASN positive feedback loop by measuring decrease in AKT expression at 1 uM after 48 hrs by Western immunoblot based densitometric assay relative to control. It counts as cell-based. The procedure, abridged:
as §2

Assay [11] shares this target. In words: Inhibition of FASN in human NCI-H1703 cells expressing FASN assessed as disruption of AKT/FASN positive feedback loop by measuring decrease in AKT expression at 5 uM after 48 hrs by Western immunoblot based densitometric assay relative to control. Format: cell-based. The procedure, abridged:
as §2

Assay [12] has the same target. In words: Inhibition of FASN in human PC9 cells harboring FASN expression and EGFR delE746-A750 mutant assessed as disruption of AKT/FASN positive feedback loop by measuring reduction in phosphorylated AKT expression at 1 uM after 48 hrs by Western immunoblot based densitometric assay relative to control. Format: cell-based. In outline:
as §2

The target is the same in assay [13]. In words: Inhibition of FASN in human PC9 cells harboring FASN expression and EGFR delE746-A750 mutant assessed as disruption of AKT/FASN positive feedback loop by measuring reduction in phosphorylated AKT expression at 5 uM after 48 hrs by Western immunoblot based densitometric assay relative to control. It counts as cell-based. In outline:
as §2

For assay [14] the target is unchanged. Description: Inhibition of FASN in human NCI-H1703 cells expressing FASN assessed as disruption of AKT/FASN positive feedback loop by measuring decrease in phosphorylated AKT expression at 5 uM after 48 hrs by Western immunoblot based densitometric assay relative to control. It counts as cell-based. In outline:
as §2

The target is the same in assay [15]. Description: Inhibition of FASN in human PC9 cells harboring FASN expression and EGFR delE746-A750 mutant assessed as disruption of AKT/FASN positive feedback loop by measuring decrease in ratio of phosphoAKT/AKT expression at 2 uM after 48 hrs by Western immunoblot based densitometric assay relative to control. It counts as cell-based. The procedure, abridged: (§3)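 PC-9 (2 µM) or H1703 (1 µM) cells were treated with compound, with or without lipid concentrate (1% v/v per figure legend), for 48 h. Cells were lysed in RIPA buffer and lysates run on SDS-PAGE western blots for FASN, AKT, phospho-AKT S473 and GAPDH. Bands were quantified by densitometry and normalised to untreated control.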

Assay [16] has the same target. Description: Inhibition of FASN in human NCI-H1703 cells expressing FASN assessed as disruption of AKT/FASN positive feedback loop by measuring ratio of phosphoAKT/AKT expression at 1 uM after 48 hrs in presence of exogenous lipid concentrate by Western immunoblot based densitometric assay relative to control. Format: cell-based. The procedure, abridged:
as §3

In assay [17] the test system is A549. In words: Antiproliferative activity against human A549 cells expressing FASN assessed as reduction in cell viability after 72 hrs by MTS assay. Format: functional, cell-based. The note with it: A549, 72 h. In outline:
as §1

Assay [18] in a line: Selectivity index, ratio of IC50 for human SAE cells lacking FASN expression to IC50 for human A549 cells expressing FASN. In outline:
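The ratio IC50(SAEC)/IC50(NSCLC line) was calculated from 72 h MTS viability IC50 values.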

Fatty acid synthase (Homo sapiens), sequence (P49327 whole entry, looked up): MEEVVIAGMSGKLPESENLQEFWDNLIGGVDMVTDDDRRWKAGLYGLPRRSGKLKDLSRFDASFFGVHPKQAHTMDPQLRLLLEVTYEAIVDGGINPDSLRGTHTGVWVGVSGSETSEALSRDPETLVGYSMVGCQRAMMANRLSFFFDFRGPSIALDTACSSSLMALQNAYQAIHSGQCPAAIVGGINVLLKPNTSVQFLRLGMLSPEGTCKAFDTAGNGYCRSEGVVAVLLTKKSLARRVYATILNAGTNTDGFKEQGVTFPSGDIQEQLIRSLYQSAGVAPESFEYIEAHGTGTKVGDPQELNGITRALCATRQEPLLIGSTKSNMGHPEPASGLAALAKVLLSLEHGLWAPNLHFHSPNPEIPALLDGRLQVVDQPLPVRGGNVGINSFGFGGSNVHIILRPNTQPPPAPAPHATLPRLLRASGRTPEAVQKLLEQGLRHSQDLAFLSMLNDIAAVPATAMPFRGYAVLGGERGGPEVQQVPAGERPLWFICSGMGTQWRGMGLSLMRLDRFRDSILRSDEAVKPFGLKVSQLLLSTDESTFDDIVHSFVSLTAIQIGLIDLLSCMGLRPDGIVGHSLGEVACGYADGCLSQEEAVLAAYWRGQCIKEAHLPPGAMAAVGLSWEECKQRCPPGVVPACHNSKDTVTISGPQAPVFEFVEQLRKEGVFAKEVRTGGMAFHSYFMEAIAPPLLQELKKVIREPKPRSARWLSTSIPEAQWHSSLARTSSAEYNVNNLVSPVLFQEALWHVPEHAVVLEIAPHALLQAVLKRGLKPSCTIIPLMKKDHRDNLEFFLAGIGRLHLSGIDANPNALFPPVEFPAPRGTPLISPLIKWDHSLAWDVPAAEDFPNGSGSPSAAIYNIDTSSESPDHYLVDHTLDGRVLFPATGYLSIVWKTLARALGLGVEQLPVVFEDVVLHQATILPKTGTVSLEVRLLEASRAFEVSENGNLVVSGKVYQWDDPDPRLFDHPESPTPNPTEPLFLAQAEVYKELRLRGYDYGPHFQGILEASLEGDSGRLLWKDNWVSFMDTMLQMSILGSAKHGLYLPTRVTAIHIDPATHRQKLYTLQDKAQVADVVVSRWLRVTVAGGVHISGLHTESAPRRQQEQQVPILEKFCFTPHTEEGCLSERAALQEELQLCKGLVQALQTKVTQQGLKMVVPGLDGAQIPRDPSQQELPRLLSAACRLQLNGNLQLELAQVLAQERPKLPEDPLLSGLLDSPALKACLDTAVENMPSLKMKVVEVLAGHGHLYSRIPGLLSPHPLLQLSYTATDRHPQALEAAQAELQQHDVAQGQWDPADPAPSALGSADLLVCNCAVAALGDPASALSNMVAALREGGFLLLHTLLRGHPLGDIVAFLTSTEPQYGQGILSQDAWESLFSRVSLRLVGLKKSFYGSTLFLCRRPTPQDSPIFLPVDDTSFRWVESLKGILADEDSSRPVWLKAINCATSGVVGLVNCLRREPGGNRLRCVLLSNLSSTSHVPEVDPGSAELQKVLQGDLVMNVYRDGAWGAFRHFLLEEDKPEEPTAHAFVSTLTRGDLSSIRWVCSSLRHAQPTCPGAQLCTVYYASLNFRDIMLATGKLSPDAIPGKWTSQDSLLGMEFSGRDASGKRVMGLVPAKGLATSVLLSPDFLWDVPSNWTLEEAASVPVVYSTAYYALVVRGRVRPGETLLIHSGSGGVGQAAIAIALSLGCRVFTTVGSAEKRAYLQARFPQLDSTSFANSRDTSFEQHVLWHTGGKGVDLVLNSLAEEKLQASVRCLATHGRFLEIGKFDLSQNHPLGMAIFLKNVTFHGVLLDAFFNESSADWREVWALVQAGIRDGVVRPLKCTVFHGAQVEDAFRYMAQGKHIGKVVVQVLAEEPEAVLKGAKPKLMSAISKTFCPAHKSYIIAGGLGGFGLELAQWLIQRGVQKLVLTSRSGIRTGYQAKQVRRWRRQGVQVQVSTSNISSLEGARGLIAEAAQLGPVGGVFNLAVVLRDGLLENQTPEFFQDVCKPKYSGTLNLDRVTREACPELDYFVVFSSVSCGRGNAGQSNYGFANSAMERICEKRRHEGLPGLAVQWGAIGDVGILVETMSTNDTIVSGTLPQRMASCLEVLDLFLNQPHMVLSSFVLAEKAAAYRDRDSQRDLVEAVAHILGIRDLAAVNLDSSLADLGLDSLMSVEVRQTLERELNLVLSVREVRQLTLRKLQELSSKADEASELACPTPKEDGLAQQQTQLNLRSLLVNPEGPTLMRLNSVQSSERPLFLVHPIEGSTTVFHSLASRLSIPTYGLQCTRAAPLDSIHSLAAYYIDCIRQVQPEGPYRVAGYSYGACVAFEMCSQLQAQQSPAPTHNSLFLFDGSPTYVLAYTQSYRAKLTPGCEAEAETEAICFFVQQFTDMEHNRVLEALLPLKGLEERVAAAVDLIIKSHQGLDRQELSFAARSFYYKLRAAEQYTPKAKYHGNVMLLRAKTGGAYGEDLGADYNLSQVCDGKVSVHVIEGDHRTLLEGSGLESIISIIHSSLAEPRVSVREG

In the case of `O=C(Oc1ccc(/C=C/c2ccc(OC(=O)c3cc(O)c(O)c(O)c3)cc2)cc1)c1cc(O)c(O)c(O)c1`, the inhibition (commonly the drop in the measured response relative to a control, in per cent) at 25 µM in [1] is over 50%. The IC50 (as a rule, the concentration at which inhibition is half-maximal) in [2] is 3.3 µM; in [4], 2.5 µM; in assay [17] it was 2100 nM. For the same compound, the “Ratio IC50” value amounted to 1.5 in assay [3] and 2.4 in [18]. Also, in [5], the inhibition entry is “inactive”. The inhibition result in [6] and in assay [7] was “Dose-dependent effect” throughout. Moreover, the Ratio in assay [8] is 0.92; in assay [9], 0.11 to 0.24; in [10], 0.34; in assay [11], 0.01; in assay [12], 0.88; in [13] it was 0.2. In addition, the Ratio in assay [14] amounted to 0.001; in assay [15] it was 0.13; in [16], 0.62.

Regarding `O=C(Oc1ccc(/C=C/c2cccc(OC(=O)c3cc(O)c(O)c(O)c3)c2)cc1)c1cc(O)c(O)c(O)c1`, the inhibition at 25 µM in assay [1] is over 50%. The half-maximal inhibitory concentration (IC50) turned out to be 3.1 µM in assay [2], 12.7 µM in assay [4] and 2300 nM in [17]. The “Ratio IC50” value stood at 2.2 in assay [3] and 3 in assay [18]. In [5], the inhibition result is “inactive”. Also, the inhibition entry in assay [6] and in assay [7] was “Dose-dependent effect” throughout. In addition, the Ratio is 0.86 in [8]; 0.38 to 0.39 in assay [9]; 0.52 in [10]; 0.11 in [11]; 0.53 in assay [12]; 0.29 in assay [13]. Also, the values for the Ratio in assay [14], in [15] and in [16] were 0.04, 0.12 and 0.61, respectively.
